# Several values for one entry are separate records, joined by “and”; a condition that tells them apart may be missing. Equal values may be shown once.
# Key:
# MSSA ATCC 29213 [1] = assay: MIC, broth microdilution; format: cell-based, Staphylococcus aureus
# Method in brief: (§1)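 Broth microdilution: mid-log cells washed, suspended in cation-adjusted MHB or TSB (0.25% glucose, 0.5% NaCl), and adjusted to 10^8 CFU/mL (OD600 0.5). Added to 2-fold serial dilutions of test compound in 0.2% BSA/0.01% acetic acid, final about 2–5 × 10^5 CFU/mL in polypropylene wells. Incubated 16–18 h at 37 °C, 180 rpm; A600 read. MIC = lowest concentration fully inhibiting growth. Duplicates on at least two days.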
# MRSA ATCC 33591 [2] = assay: MIC, broth microdilution; format: cell-based, Staphylococcus aureus
# Method in brief: as §1
# [3] = system: stationary phase S. aureus cells; assay: SEM and TEM of stationary phase cells; format: cell-based, Staphylococcus aureus; settings: 20 μg/mL, positive control
# S. aureus biofilm = assay: Inhibition of biofilm formation, both strains pooled; format: cell-based, Staphylococcus aureus; settings: identical conditions, 24 h, TSB, MSSA and MRSA
# Method in brief: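 Overnight S. aureus diluted to 10^5 CFU/mL in TSB (0.25% glucose, 0.5% NaCl). Biofilms grown 24 h at 37 °C in polystyrene wells with 20 μM test compound. Biomass by crystal violet after two PBS washes, read at 570 nm. Metabolic activity by resazurin: plate sonicated 5 min at 40 kHz, 30 min dark at room temperature, ex 550/em 590 nm. Viable cells by scraping into PBS, sonicating, plating and counting after 16–18 h at 37 °C.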
# [4] = system: MSSA ATCC 29213 and MRSA ATCC 33591; assay: Killing kinetics of stationary phase cells in TSB medium, both strains pooled; format: cell-based, Staphylococcus aureus; settings: 10 × MIC, 10^7 CFU/mL
# Method in brief: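 Adjusted to 10^7 CFU/mL (OD600 0.05) in the same medium and incubated at 37 °C with test compound at 30, 40 or 50 μM; vancomycin included as comparator. Aliquots taken at 15 and 30 min, 1, 2, 3 and 24 h, serially diluted and drop-plated; colonies counted after 16–18 h. Three independent runs.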
# MRSA ATCC 33591 [5] = assay: In vitro resistance development, serial passage study; format: cell-based, Staphylococcus aureus; settings: cation-adjusted MHB, ratio of MIC after passage to MIC before first passage
# MSSA ATCC 29213 [6] = assay: Killing of stationary phase cells in PBS, colony count; format: cell-based, Staphylococcus aureus; settings: 2 h, 10^5 CFU/mL stationary phase cells
# Method in brief: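 Stationary-phase cells washed once and resuspended in 10 mM PBS (150 mM NaCl, pH 7.4). Adjusted to about 10^8 CFU/mL (OD600 0.5), then diluted 10-fold serially to 10^5 CFU/mL. Exposed to test compound for 2 h at 37 °C, 180 rpm; aliquots diluted, plated and counted after overnight incubation at 37 °C. Bactericidal defined as >3 log reduction versus untreated control.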
# [7] = system: 3T3 murine fibroblast cells; assay: Cytotoxicity, MTT assay; format: cell-based; settings: 2% Triton X-100, positive control
# Method in brief: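 3T3 murine fibroblasts seeded at 0.2 × 10^5 cells/well in DMEM with 10% FBS for 24 h to about 75% confluence. Exposed to 20 or 50 μM test compound in serum-free DMEM for 2 h at 37 °C, 5% CO2. Washed, then 0.1 mg/mL MTT for 2 h in the dark; formazan dissolved in DMSO and read at 570 nm. Survival % = OD570 sample/untreated × 100. Two independent runs in duplicate.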
# [8] = system: murine red blood cells (RBCs); assay: Hemolytic activity; format: cell-based; settings: 1 h
# Method in brief: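 Fresh murine RBCs washed twice in 35 mM PBS (150 mM NaCl, pH 7.4) and suspended at 4% (v/v). Mixed 1:1 with 2-fold serial dilutions of test compound in PBS and held 1 h at 37 °C. After centrifugation, supernatant diluted in PBS and hemoglobin read at 414 nm. Lysis % scaled between PBS and 0.1% Triton X-100 (100%). Duplicate wells, two days.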
# S. aureus cells = assay: MIC of palmitic acid, preliminary studies; format: cell-based; settings: Staphylococcus aureus
# [9] = Staphylococcus aureus, ATCC29213|MSSA
# [10] = tryptic soy broth (0.25% glucose, 0.5% NaCl)
# [11] = Staphylococcus aureus, ATCC33591|MRSA
compound,measurement,setting,value
Cc1onc(-c2ccccc2)c1C(=O)N[C@@H]1C(=O)N2[C@@H]1SC(C)(C)[C@@H]2C(=O)O [oxacillin],MIC,MSSA ATCC 29213 [1]; [9],< 0.8 µM and < 0.35 µg/mL
same,MIC,MSSA ATCC 29213 [1]; [10],< 0.8 μM and < 0.35 μg/mL
same,MIC,MRSA ATCC 33591 [2]; [11],134 µM to 268 µM and 56.8 µg/mL to 114 µg/mL
same,MIC,MRSA ATCC 33591 [2]; [10],134.1–268.3 μM and 56.8–113.6 μg/mL
gramicidin D,bacterial morphology and surface integrity in SEM and TEM,[3],"presence of cell debris, dents on the surface, and loss in shape of the cells"
CN[C@H](CC(C)C)C(=O)N[C@H]1C(=O)N[C@@H](CC(N)=O)C(=O)N[C@H]2C(=O)N[C@H]3C(=O)N[C@H](C(=O)N[C@H](C(=O)O)c4cc(O)cc(O)c4-c4cc3ccc4O)[C@H](O)c3ccc(c(Cl)c3)Oc3cc2cc(c3O[C@@H]2O[C@H](CO)[C@@H](O)[C@H](O)[C@H]2O[C@H]2C[C@](C)(N)[C@H](O)[C@H](C)O2)Oc2ccc(cc2Cl)[C@H]1O [vancomycin],log reduction in the viable cell count of the biofilm,S. aureus biofilm,≥ 4.8 log
same,reduction of biofilm biomass (crystal violet),S. aureus biofilm,≥ 98.32 ± 0.95%
same,reduction of metabolic activity in the biofilm (resazurin),S. aureus biofilm,100%
same,log reduction in the cell count,"[4]; 24 h, range over MSSA and MRSA",3.4–4.4 log
same,cell viability,[4]; up to 3 h,did not affect the cell viability
same,increase in MIC after 18 serial passages at sub-MIC concentrations,MRSA ATCC 33591 [5],8 fold
same,MIC,MSSA ATCC 29213 [1]; [9],0.48 µM
same,MIC,MSSA ATCC 29213 [1]; [10],0.48 µM
same,MIC,MRSA ATCC 33591 [2]; [11],0.48 to 0.96 µM
same,MIC,MRSA ATCC 33591 [2]; [10],0.48−0.96 μM
O=C(O)c1cn(C2CC2)c2cc(N3CCNCC3)c(F)cc2c1=O [ciprofloxacin],increase in MIC after 18 serial passages at sub-MIC concentrations,MRSA ATCC 33591 [5],66 fold
Ac-K^11-P^12-V^13-NH2 [α-MSH(11-13)],log reduction in viable cell count,MSSA ATCC 29213 [6]; 150 μM,0.7 log
Ac-H^6-F^7-R^8-W^9-G^10-K^11-P^12-V^13-NH2 [α-MSH(6-13)],log reduction in viable cell count,MSSA ATCC 29213 [6]; 20 μM,~2 log
same,log reduction in viable cell count,MSSA ATCC 29213 [6]; 50 μM,~2 log
Triton X-100,reduction in survival of the cells relative to untreated growth control,[7],52.8%
CC[C@H](C)[C@H](NC(=O)CN)C(=O)NCC(=O)N[C@@H](C)C(=O)N[C@H](C(=O)N[C@@H](CC(C)C)C(=O)N[C@@H](CCCCN)C(=O)N[C@H](C(=O)N[C@@H](CC(C)C)C(=O)N[C@H](C(=O)N[C@H](C(=O)NCC(=O)N[C@@H](CC(C)C)C(=O)N1CCC[C@H]1C(=O)N[C@@H](C)C(=O)N[C@@H](CC(C)C)C(=O)N[C@H](C(=O)N[C@@H](CO)C(=O)N[C@@H](Cc1c[nH]c2ccccc12)C(=O)N[C@H](C(=O)N[C@@H](CCCCN)C(=O)N[C@@H](CCCNC(=N)N)C(=O)N[C@@H](CCCCN)C(=O)N[C@@H](CCCNC(=N)N)C(=O)N[C@@H](CCC(N)=O)C(=O)N[C@@H](CCC(N)=O)C(N)=O)[C@@H](C)CC)[C@@H](C)CC)[C@@H](C)O)[C@@H](C)O)C(C)C)C(C)C [melittin],HC50 (concentration that causes lysis of 50% of the RBCs),[8],≤ 3.9 µM
CCCCCCCCCCCCCCCC(=O)O [palmitic acid],MIC,S. aureus cells,> 50 µM

# — PMC7658953 (ACS Omega, 2020)
